Test results taken from article PMC3299854 (Neurobiology of Disease, 2012).
Entries after “also recorded” stand apart in the source; their conditions may differ. Where two headings read alike, the source gives them in different places.

Experiments:
[1] = test system: cultured hippocampal neurons; assay: NMDA-induced DCD, calcium imaging; type: cell-based, rat; settings: 30 μM NMDA plus 10 μM glycine; MK801 1 μM, memantine 10 μM, AP-5 20 μM; Suppl. Fig. 3
NMDAR [2] = assay: NMDA-induced ion currents, whole-cell voltage-clamp; type: cell-based, rat
[3] = test system: cultured hippocampal neurons; type: cell-based, rat
[4] = test system: cultured hippocampal neurons; assay: NMDA-induced increase in [Na+]c; type: cell-based, rat; settings: MK801 1 μM, memantine 10 μM, AP-5 20 μM; Suppl. Fig. 4
forward mode of NCX = assay: Forward mode of NCX; type: cell-based; settings: authors' unpublished data
[5] = test system: NCXrev (reverse Na+/Ca2+ exchanger); assay: Gramicidin-induced; type: cell-based, rat; settings: for efficacy of inhibition of gramicidin-induced increase in [Ca2+]c / IC50: 5 μM gramicidin; for efficacy of inhibition of gramicidin-induced increase in [Ca2+]c: 1 μM MK801, 50 μM memantine, 200 μM AP-5 (Fig. 3); for IC50: read-out: IC50, inhibition of gramicidin-induced increase in [Ca2+]c, bath with 5 μM nifedipine and 1 mM ouabain, Suppl. Fig. 6
NCXrev = assay: NCXrev-mediated ion currents, voltage ramp whole-cell patch-clamp; type: cell-based, rat; settings: 5 mM Ni2+, 10 μM KB-R7943, 10 μM MK801, 50 μM memantine, 50 μM AP-5
[6] = test system: cultured hippocampal neurons; assay: Glutamate-induced plasma membrane depolarization; type: cell-based, rat; settings: Annine-6plus; 25 μM glutamate plus 10 μM glycine; 1 μM MK801, 50 μM memantine, 200 μM AP-5
How it was run: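 Rat P1 hippocampal neurons, glia-free, 12–14 DIV, in standard NaCl bath (pH 7.4). Loaded with 4 μM Annine-6plus for 5 min at room temperature; excitation 480 nm, emission >570 nm; F480 expressed as F/F0. Inhibitors in 0.2% DMSO. 142 mM KCl substituted for NaCl at end for full depolarization. Depolarization shown as % resting potential over time; mean ± s.e.m., n=3.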

NMDAR [7] = assay: NMDA-induced increase in [Ca2+]c, calcium imaging; type: cell-based, rat; settings: for IC50: read-out: IC50, inhibition of NMDA-induced increases in [Ca2+]c
[8] = test system: cultured hippocampal neurons; assay: NMDA-induced plasma membrane depolarization; type: cell-based, rat; settings: 30 μM NMDA plus 10 μM glycine; MK801 1 μM, memantine 10 μM, AP-5 20 μM; Suppl. Fig. 5
[9] = test system: cultured hippocampal neurons; assay: Glutamate-induced increase in [Na+]c, fluorescence imaging; type: cell-based, rat; settings: 25 μM glutamate plus 10 μM glycine; for effect on glutamate-induced increases in [Na+]c: SBFI, 1 μM MK801, 50 μM memantine, 200 μM AP-5; for effect on glutamate-induced increase in [Na+]c: Sodium Green, 10 μM EIPA, 10 μM MK801
[10] = test system: cultured hippocampal neurons; settings: CNQX 10–100 μM; ref Brustovetsky et al., 2011; cited from earlier work
NMDAR [11] = settings: read-out: IC50, inhibition of NMDAR; ref Brustovetsky et al., 2011; cited from earlier work
neurons = settings: ref Levy and Lipton, 1990; cited from earlier work
[12] = whole-cell voltage-clamp, Suppl. Fig. 2
[13] = rat cultured hippocampal neurons, Suppl. Fig. 1

Compound	effect on DCD induced by NMDA [1]	effect on NMDA-induced ion currents (NMDAR [2]; [12])	effect on glutamate-induced DCD [3]	effect on [Na+]c elevated after NMDA application [4]	effect on forward mode of NCX (forward mode of NCX)	efficacy of inhibition of gramicidin-induced increase in [Ca2+]c [5]	IC50 [5] [nM]	effect on NCXrev-mediated ion currents (NCXrev)	effect on glutamate-induced plasma membrane depolarization [6]	extent of inhibition of NMDA-induced increases in [Ca2+]c (NMDAR [7]; [13])	IC50 (NMDAR [7]; [13]) [nM]	effect on plasma membrane depolarization induced by NMDA [8]	effect on glutamate-induced increases in [Na+]c [9]	effect on glutamate-induced increase in [Na+]c [9]	other results
C[C@]12N[C@H](Cc3ccccc31)c1ccccc12 [MK801]	completely prevented DCD	inhibited NMDA-induced ion currents	completely prevented	significantly lowered	not affected	very effectively inhibited	500 ± 80	inhibited	nor prevented	completely inhibited	200 ± 40	completely prevented	neither attenuated	failed to prevent or diminish	–
CCN(c1nc(N)c(C(=O)NC(=N)N)nc1Cl)C(C)C [EIPA, 5-(N-ethyl-N-isopropyl)amiloride]	–	–	failed to prevent or attenuate	–	–	–	–	–	–	–	–	–	–	significantly attenuated	effect on gramicidin-induced increase in [Ca2+]c ([5]; EIPA 10 μM, Suppl. Fig. 9): inhibited neither NMDAR nor NCXrev; effect on NMDA-induced increase in [Ca2+]c (NMDAR [7]; EIPA 10 μM, Suppl. Fig. 9): inhibited neither NMDAR nor NCXrev
N#Cc1cc2[nH]c(=O)c(=O)[nH]c2cc1[N+](=O)[O-] [CNQX, 6-cyano-7-nitroquinoxaline-2,3-dione]	–	–	–	–	–	–	–	–	–	–	–	–	–	–	effect on glutamate-induced DCD [10]: had no effect
N=C(N)SCCc1ccc(OCc2ccc([N+](=O)[O-])cc2)cc1 [KB-R7943]	–	–	failed to prevent DCD	–	–	–	–	strongly attenuated	–	–	–	–	–	–	IC50 (NMDAR [11]): 13.4 ± 3.6 µM
N[C@H](CCCP(=O)(O)O)C(=O)O [AP-5, D-(−)-2-Amino-5-phosphonopentanoic acid]	completely prevented DCD	inhibited NMDA-induced ion currents	failed to prevent DCD; also recorded: failed to prevent or attenuate	significantly lowered	–	much less efficacious	2800 ± 700	practically without effect	nor prevented	completely inhibited	2200 ± 30	completely prevented	neither attenuated	–	neuroprotection against glutamate excitotoxicity (neurons): only moderately effective
CC12CC3CC(C)(C1)CC(N)(C3)C2 [memantine]	completely prevented DCD	–	completely prevented	significantly lowered	not affected	very effectively inhibited	17100 ± 240	inhibited	nor prevented	–	–	completely prevented	neither attenuated	–	effect on NMDA-induced ion currents (NMDAR [2]): inhibited NMDA-induced ion currents; extent of inhibition of NMDA-induced increases in [Ca2+]c (NMDAR [7]): completely inhibited; IC50 (NMDAR [7]): 3600 ± 50 nM
